From PMC6675461 (Bioorganic & medicinal chemistry, 2009)
Where two headings read alike, the source gives them in different places.

Assays:
[1] = tested on: three melanoma cell lines (B16-F1, A375, WM-164); assay: SRB assay, average over melanoma cell lines and selectivity vs fibroblast; assay type: cell-based, human, mouse; details: for Ratio = (IC50 of fibroblast cell)/(the average IC50 of melanoma cell lines): selectivity, fold
DU 145 cells = assay: SRB antiproliferative assay, DU 145 prostate cancer cells; assay type: cell-based, human; details: read-out: IC50 ± SEM DU 145
Method in brief: (§1)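 Prostate cancer cells were grown in RPMI1640 with 10% FBS at 37 °C, 5% CO2. Cells were fixed with 10% TCA and stained with 0.4% SRB, and absorbance was read at 540 nm. IC50 came from nonlinear regression of % survival versus concentration.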

LNCaP cells [2] = assay: SRB antiproliferative assay, LNCaP prostate cancer cells; assay type: cell-based, human; details: 96 h, read-out: IC50 ± SEM LNCaP
Method in brief: as §1

PPC-1 cells = assay: SRB antiproliferative assay, PPC-1 prostate cancer cells; assay type: cell-based, human; details: read-out: IC50 ± SEM PPC-1
Method in brief: as §1

[3] = tested on: NCI-60 human tumor cell lines; assay: NCI-60 human tumor cell line anticancer drug screen; assay type: cell-based
A375 cells [4] = assay: Flow cytometric cell cycle analysis, A375; assay type: cell-based, human; details: A375, tested 1, 5, 10, 20 μM, 48 h
LNCaP cells [5] = assay: Flow cytometric cell cycle analysis, LNCaP; assay type: cell-based, human; details: tested 1, 5, 10, 20 μM, 48 h
A375 cells [6] = assay: Melanoma colony-formation assay; assay type: cell-based, human; details: 14 days
Method in brief: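 A375 cells were plated at colony-forming density (2000 per well) in DMEM with FBS and antibiotic-antimycotic at 37 °C, 5% CO2. Test compound was added at 2, […], with matching DMSO dilution as vehicle control. After 14 days' growth, colonies were stained with 0.1% […] for 30 min, rinsed and counted with an automated colony counter.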

A375 melanoma tumors = assay: A375 melanoma xenograft in athymic nude mice; assay type: in vivo
PC-3 cells = assay: SRB antiproliferative assay, PC-3 prostate cancer cells; assay type: cell-based, human; details: read-out: IC50 ± SEM PC-3
RH7777 cells = assay: SRB assay, RH7777 control cells; assay type: cell-based; details: Homo sapiens, RH7777, 96 h, read-out: IC50 ± SEM RH7777
Method in brief: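 PC-3 cells were grown in RPMI1640 with 10% FBS, and RH7777 cells in DMEM with 10% FBS, both at 37 °C, 5% CO2. Cells were fixed with 10% TCA, stained with 0.4% SRB and read at 540 nm. IC50 came from nonlinear regression of % survival versus concentration.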

LPA1 = LPA1 (Homo sapiens, UniProt Q92633); assay: FLIPR intracellular calcium mobilization assay, LPA1-transfected Chem-1 cells; assay type: cell-based; details: for agonist activity on LPA1, in words: top concentration 10 μM, 15% activation of oleoyl-LPA Emax = agonist
LPA1, sequence (Q92633 whole entry, species assumed): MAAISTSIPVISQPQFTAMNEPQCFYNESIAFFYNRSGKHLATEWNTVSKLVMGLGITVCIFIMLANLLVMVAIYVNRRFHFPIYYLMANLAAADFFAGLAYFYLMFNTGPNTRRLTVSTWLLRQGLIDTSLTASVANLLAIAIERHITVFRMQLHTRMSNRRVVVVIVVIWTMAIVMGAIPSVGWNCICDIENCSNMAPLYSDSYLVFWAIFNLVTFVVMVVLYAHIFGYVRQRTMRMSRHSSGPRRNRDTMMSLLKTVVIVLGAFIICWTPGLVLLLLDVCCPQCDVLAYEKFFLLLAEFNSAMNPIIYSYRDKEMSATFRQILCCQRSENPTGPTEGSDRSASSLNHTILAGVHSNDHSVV

LPA3 = biological target: T1, LPA3 (Homo sapiens, UniProt Q9UBY5); assay: FLIPR intracellular calcium mobilization assay, LPA3-transfected Chem-1 cells; assay type: cell-based; details: for agonist activity on LPA3, in words: top concentration 10 μM, 15% activation of oleoyl-LPA Emax = agonist
T1 sequence (Q9UBY5 1-353): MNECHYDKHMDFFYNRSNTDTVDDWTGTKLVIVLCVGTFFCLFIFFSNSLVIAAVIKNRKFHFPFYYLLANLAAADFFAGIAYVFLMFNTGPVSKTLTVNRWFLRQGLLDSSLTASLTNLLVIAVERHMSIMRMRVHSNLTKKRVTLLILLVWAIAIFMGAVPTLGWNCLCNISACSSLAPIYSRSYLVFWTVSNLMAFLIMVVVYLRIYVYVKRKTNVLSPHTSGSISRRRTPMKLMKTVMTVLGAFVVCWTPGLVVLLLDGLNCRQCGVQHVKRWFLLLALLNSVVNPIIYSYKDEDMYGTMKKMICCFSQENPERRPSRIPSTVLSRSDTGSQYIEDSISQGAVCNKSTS

LPA5 = LPA5 (Homo sapiens, UniProt Q9H1C0); assay: FLIPR intracellular calcium mobilization assay, LPA5-transfected Chem-1 cells; assay type: cell-based; details: for agonist activity on LPA5, in words: top concentration 10 μM, 15% activation of oleoyl-LPA Emax = agonist
LPA5, sequence (Q9H1C0 whole entry, species assumed): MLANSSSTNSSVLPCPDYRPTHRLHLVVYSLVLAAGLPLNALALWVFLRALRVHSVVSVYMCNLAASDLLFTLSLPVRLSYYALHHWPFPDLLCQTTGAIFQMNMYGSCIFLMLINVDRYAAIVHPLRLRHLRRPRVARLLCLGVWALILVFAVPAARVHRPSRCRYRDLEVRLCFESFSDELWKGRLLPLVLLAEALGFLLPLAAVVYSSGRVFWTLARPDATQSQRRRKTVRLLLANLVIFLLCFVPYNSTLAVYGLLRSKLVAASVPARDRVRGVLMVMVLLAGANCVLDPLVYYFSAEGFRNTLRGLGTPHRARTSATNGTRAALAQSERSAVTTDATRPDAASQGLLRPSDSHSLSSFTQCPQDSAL

B16-F1 cells = assay: SRB antiproliferative assay, B16-F1 melanoma cells; assay type: cell-based, mouse; details: read-out: IC50 ± SEM B16-F1, 48 h, diastereomeric mixtures
Method in brief: (§2)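 Melanoma lines (human A375, WM-164; mouse B16-F1) and human dermal fibroblasts were grown in DMEM with 5% FBS, 1% antibiotic/antimycotic and bovine insulin (5 μg/mL) at 37 °C, 5% CO2. Diastereomeric mixtures were applied over a wide concentration range for 48 h. Cells were then TCA-fixed (10%), washed, air-dried overnight and SRB-stained, with absorbance read at 560 nm. IC50 (50% growth inhibition versus untreated) was obtained by nonlinear regression.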

A375 cells [7] = assay: SRB antiproliferative assay, A375 melanoma cells; assay type: cell-based, human; details: read-out: IC50 ± SEM A375; SRB, 48 h, diastereomeric mixtures
Method in brief: as §2

WM-164 cells = assay: SRB antiproliferative assay, WM-164 melanoma cells; assay type: cell-based, human; details: read-out: IC50 ± SEM WM-164; SRB, 48 h, diastereomeric mixtures
Method in brief: as §2

[8] = tested on: Human dermal fibroblast cells; assay: SRB assay, fibroblast control cells; assay type: cell-based; details: read-out: IC50 ± SEM Fibroblast, 48 h, control cell line for melanoma
Method in brief: as §2

[9] = tested on: four prostate cancer cell lines (DU 145, PC-3, LNCaP, PPC-1); assay: SRB assay, average over prostate cancer cell lines and selectivity vs RH7777; assay type: cell-based, human; details: for IC50: read-out: Aver. (average IC50 of four prostate cells IC50s), DU 145, PC-3, LNCaP, PPC-1; for Ratio = (IC50 of RH7777 cell)/(average IC50 of prostate cell lines): selectivity, fold
Method in brief: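 The control line was LPL receptor-negative RH7777 in DMEM/10% FBS. The prostate IC50s were averaged. Selectivity = IC50 in RH7777 divided by the average tumor-cell IC50.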

[10] = Fibroblast, read-out: Aver. (average IC50 of three melanoma cells IC50s)
[11] = against oleoyl-LPA at EC80, top concentration 10 μM
[12] = read-out: Aver. (average IC50 of three melanoma cells IC50s), B16-F1, A375, WM-164

CCCCCCCCCCCCCCCCNC(=O)[C@@H]1CSC(c2ccc(NC(C)=O)cc2)N1 (mixture of isomers) [Compound 1b, (2RS,4R)-2-(4-Acetylamino-phenyl)-thiazolidine-4-carboxylic acid hexadecylamide]
IC50 [1, 10]: 1800 nM | IC50 ([1]; Fibroblast, read-out: IC50 range over melanoma cell lines): 700 to 2100 nM | IC50 (DU 145 cells; Homo sapiens, DU-145, 96 h): 1700 ± 100 nM | IC50 (LNCaP cells [2]; Homo sapiens, LNCaP): 1000 ± 100 nM | IC50 (PPC-1 cells; Homo sapiens, PPC-1, 96 h): 400 ± 100 nM | GI50 ([3]; read-out: GI50 melanoma): 130 to 1480 nM | GI50 ([3]; read-out: GI50 prostate cancer): 170 to 270 nM | GI50 ([3]; read-out: GI50 range, all nine types of cancer cells): 120 to 10900 nM | concentration at which accumulation of cells in sub-G1 phase became apparent (A375 cells [4]): 5 µM | concentration at which accumulation of cells in sub-G1 phase became apparent (LNCaP cells [5]): 5 µM | inhibition of A375 colony formation (A375 cells [6]; 2 μM): effectively inhibit | inhibition of A375 colony formation (A375 cells [6]; 100 μM): completely inhibited | body weight change during the experiment (A375 melanoma tumors; nude mice, treatment groups): no significant body weight loss

CCCCCCCCCCCCCCCCNC(=O)[C@@H]1CSC(c2cc(OC)c(OC)c(OC)c2)N1 (mixture of isomers) [Compound 3ad, (2RS,4R)-2-(3,4,5-Trimethoxy-phenyl)-thiazolidine-4-carboxylic acid hexadecylamide]
IC50 [1, 10]: 1200 nM | IC50 (DU 145 cells; Homo sapiens, DU-145, 96 h): 1700 ± 100 nM | IC50 (PC-3 cells; Homo sapiens, PC-3, 96 h): 1800 ± 100 nM | IC50 (LNCaP cells [2]; Homo sapiens, LNCaP): 800 ± 100 nM | IC50 (PPC-1 cells; Homo sapiens, PPC-1, 96 h): 400 ± 100 nM | IC50 (RH7777 cells): 7200 ± 100 nM | concentration at which accumulation of cells in sub-G1 phase became apparent (A375 cells [4]): 5 µM | concentration at which accumulation of cells in sub-G1 phase became apparent (LNCaP cells [5]): 5 µM | antagonist activity on LPA1, in words (LPA1; [11]): did not exhibit any dose-dependent antagonist activity | agonist activity on LPA1, in words (LPA1): did not exhibit any dose-dependent agonist activity | antagonist activity on LPA3, in words (LPA3; [11]): did not exhibit any dose-dependent antagonist activity | agonist activity on LPA3, in words (LPA3): did not exhibit any dose-dependent agonist activity | antagonist activity on LPA5, in words (LPA5; [11]): did not exhibit any dose-dependent antagonist activity | agonist activity on LPA5, in words (LPA5): did not exhibit any dose-dependent agonist activity | inhibition of A375 colony formation (A375 cells [6]; 2 μM): effectively inhibit | inhibition of A375 colony formation (A375 cells [6]; 20 μM): almost completely inhibited | inhibition of A375 colony formation (A375 cells [6]; 100 μM): completely inhibited

CN(C)/N=N/c1[nH]cnc1C(N)=O [DTIC, dacarbazine]
Antiproliferative activity on melanoma cell lines, in words ([1]; reference compounds, in vitro): inactive | tumor growth inhibition (A375 melanoma tumors; 60 mg/kg i.p. once daily, end of treatment, nude mice): 42% | body weight change during the experiment (A375 melanoma tumors; mouse, in vivo): no significant body weight loss

Cc1noc(-c2ccc(CSCCC(=O)O)cc2)c1NC(=O)OC(C)c1ccccc1Cl (stereo not shown) [Ki16425, reference compound]
agonist activity on LPA1, in words (LPA1): did not show agonist effect | agonist activity on LPA3, in words (LPA3): did not show agonist effect | agonist activity on LPA5, in words (LPA5): did not show agonist effect

(2RS,4R)-2-(4-Acetylamino-phenyl)-thiazolidine-4-carboxylic acid (1-methyl-octadecyl)-amide [Compound 3ia]
IC50 (B16-F1 cells): 18900 ± 1300 nM | IC50 (A375 cells [7]): 20600 ± 2100 nM | IC50 (WM-164 cells): 10700 ± 900 nM | IC50 [8]: > 100000 nM | fold decrease in potency compared with 1b, melanoma cells ([1]; from average IC50): 9.3 fold | IC50 [1, 12]: 16700 nM | IC50 (DU 145 cells; SRB, 96 h, Table 2): 3900 ± 400 nM | IC50 (PC-3 cells; SRB, 96 h, Table 2): 3700 ± 200 nM | IC50 (LNCaP cells [2]; SRB, Table 2): 1800 ± 100 nM | IC50 (PPC-1 cells; SRB, 96 h, Table 2): 800 ± 100 nM | fold decrease in potency compared with 1b, prostate cancer cells ([9]; from average IC50): 2.4 fold | IC50 [9]: 2600 nM | Ratio = (IC50 of RH7777 cell)/(average IC50 of prostate cell lines) [9]: 3.6

(2RS,4R)-2-(4-Acetylamino-phenyl)-thiazolidine-4-carboxylic acid-(9H-fluoren-2-yl)-amide [Compound 3id]
IC50 (B16-F1 cells): 3900 ± 300 nM | IC50 (A375 cells [7]): 2100 ± 100 nM | IC50 (WM-164 cells): 1700 ± 100 nM | IC50 [8]: 28900 ± 1000 nM | IC50 [1, 12]: 2600 nM | Ratio = (IC50 of fibroblast cell)/(the average IC50 of melanoma cell lines) [1]: 11.3 | IC50 (DU 145 cells; SRB, 96 h, Table 2): 1900 ± 300 nM | IC50 (PC-3 cells; SRB, 96 h, Table 2): 2100 ± 100 nM | IC50 (LNCaP cells [2]; SRB, Table 2): 3500 ± 700 nM | IC50 (PPC-1 cells; SRB, 96 h, Table 2): 1600 ± 100 nM | IC50 [9]: 2300 nM | Ratio = (IC50 of RH7777 cell)/(average IC50 of prostate cell lines) [9]: 2.4

(2RS,4R)-3-Acetyl-2-(4-acetylamino-phenyl)-thiazolidine-4-carboxylic acid hexadecylamide [Compound 4]
IC50 (B16-F1 cells): 15000 ± 800 nM | IC50 (A375 cells [7]): 12600 ± 500 nM | IC50 (WM-164 cells): 20400 ± 800 nM | IC50 [8]: 57700 ± 1300 nM | IC50 [1, 12]: 16000 nM | Ratio = (IC50 of fibroblast cell)/(the average IC50 of melanoma cell lines) [1]: 3.6 | IC50 (DU 145 cells; SRB, 96 h, Table 2): 14900 ± 2200 nM | IC50 (PC-3 cells; SRB, 96 h, Table 2): 9000 ± 1300 nM | IC50 (LNCaP cells [2]; SRB, Table 2): 10600 ± 600 nM | IC50 (PPC-1 cells; SRB, 96 h, Table 2): 6800 ± 800 nM | IC50 [9]: 10300 nM | Ratio = (IC50 of RH7777 cell)/(average IC50 of prostate cell lines) [9]: 1.3
